Experimental data from ChEMBL document CHEMBL4406905, “The adduct formation between the thioguanine-polyamine ligands and DNA with the AP site under UVA irradiated and non-irradiated conditions” (Bioorg Med Chem, 2019).
The source made the active and inactive calls. The rule behind the calls is not given here.

Columns and labels:
[1] = Induction of DNA cleavage in 5'-FAM-DNA1(U)/DNA2(C) duplex DNA (unknown origin) assessed as increase in slower moving bands at 10 uM measured after 1 hr by fluorescence based PAGE analysis
[2] = Induction of DNA cleavage in 5'-FAM-DNA1(U)/DNA2(C) duplex DNA (unknown origin) assessed as formation of delta elimination production DNA7 at 10 uM by fluorescence based PAGE analysis
Summary of the method: (§1)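 DNA1(U)/DNA2(X) was annealed 5 min at 70 °C and treated with uracil-DNA glycosylase (0.2 unit/µl, pH 7.4, 37 °C, 15 min) to form the AP site. The 100 nM duplex was re-annealed in 10 mM HEPES-NaOH pH 7.0 with 100 mM NaCl, then incubated with 10 µM ligand at 37 °C for 5–300 min. Reactions were quenched with urea/EDTA loading buffer on ice. Products were run on 12% denaturing PAGE (8 M urea), imaged by 5'-FAM fluorescence, and band ratios (%) quantified.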

[3] = Photo-activated binding affinity to A-F-C/T-T-G duplex DNA (unknown origin) at 100 uM measured for 24 hrs by HPLC analysis
Summary of the method: (§2)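 Duplex at 10 µM (F = tetrahydrofuran AP analogue) with 100 µM ligand in 10 mM HEPES-NaOH pH 7.0, 5 mM DTT and 100 mM NaCl. Irradiated with UVA (4 W, 365 nm) at rt. Analysed by reversed-phase C18 HPLC at 50 °C with 254 nm detection, TEAA pH 7.0/MeCN gradient. Product peak identified by MALDI-TOF MS.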

[4] = Induction of DNA cleavage in 5'-FAM-DNA1(U)/DNA2(C) duplex DNA (unknown origin) assessed as formation DNA8 at 10 uM measured for 5 hrs by fluorescence based PAGE analysis
Summary of the method: as §1

[5] = Binding affinity to A-G-C/T-C-G duplex DNA (unknown origin) assessed as change in melting temperature at 10 uM by UV-Vis spectrophotometric analysis (reference value: 48.5 +/- 0.1 degC)
[6] = Binding affinity to A-F-C/T-A-G duplex DNA (unknown origin) assessed as change in melting temperature at 10 uM by UV-Vis spectrophotometric analysis (reference value: 33.6 +/- 0.2 degC)
[7] = Binding affinity to A-C-C/T-G-G duplex DNA (unknown origin) assessed as change in melting temperature at 10 uM by UV-Vis spectrophotometric analysis (reference value: 54.8 +/- 0.0 degC)
[8] = Binding affinity to A-T-C/T-A-G duplex DNA (unknown origin) assessed as change in melting temperature at 10 uM by UV-Vis spectrophotometric analysis (reference value: 52.0 +/- 0.1 degC)
[9] = Induction of DNA cleavage in 5'-FAM-DNA1(U)/DNA2(C) duplex DNA (unknown origin) assessed as formation of beta elimination production DNA4 at 10 uM measured for 5 hrs by fluorescence based PAGE analysis
Summary of the method: as §1

[10] = Photo-activated binding affinity to A-F-C/T-C-G duplex DNA (unknown origin) assessed as induction of photo reaction at 100 uM measured for 3 hrs by HPLC analysis
Summary of the method: as §2

[11] = Binding affinity to A-A-C/T-T-G duplex DNA (unknown origin) assessed as change in melting temperature at 10 uM by UV-Vis spectrophotometric analysis (reference value: 52.1 +/- 0.1 degC)
[12] = Induction of DNA cleavage in 5'-FAM-DNA1(U)/DNA2(A) duplex DNA (unknown origin) assessed as formation DNA8 at 10 uM measured for 5 hrs by fluorescence based PAGE analysis
Summary of the method: as §1

[13] = Photo-activated binding affinity to A-F-A/T-C-T duplex DNA (unknown origin) at 100 uM measured for 24 hrs by HPLC analysis
Summary of the method: as §2

[14] = Binding affinity to A-F-C/T-T-G duplex DNA (unknown origin) assessed as change in melting temperature at 10 uM by UV-Vis spectrophotometric analysis (reference value: 33.0 +/- 0.4 degC)
[15] = Binding affinity to A-F-A/T-C-T duplex DNA (unknown origin) assessed as change in melting temperature at 10 uM by UV-Vis spectrophotometric analysis (reference value: 29.9 +/- 0.3 degC)
[16] = Photo-activated binding affinity to C-F-A/G-C-T duplex DNA (unknown origin) at 100 uM measured for 24 hrs by HPLC analysis
Summary of the method: as §2

[17] = Photo-activated binding affinity to A-F-C/T-G-G duplex DNA (unknown origin) at 100 uM measured for 24 hrs by HPLC analysis
Summary of the method: as §2

[18] = Binding affinity to A-F-C/T-C-G duplex DNA (unknown origin) assessed as change in melting temperature at 10 uM by UV-Vis spectrophotometric analysis (reference value: 30.7 +/- 0.3 degC)
[19] = Induction of DNA cleavage in 5'-FAM-DNA1(U)/DNA2(A) duplex DNA (unknown origin) assessed as formation of DNA8 at 10 uM by fluorescence based PAGE analysis
Summary of the method: as §1

[20] = Induction of DNA cleavage in 5'-FAM-DNA1(U)/DNA2(A) duplex DNA (unknown origin) assessed as change in formation of DNA4 at 10 uM by fluorescence based PAGE analysis
Summary of the method: as §1

[21] = Photo-activated binding affinity to A-F-C/T-C-G duplex DNA (unknown origin) at 100 uM measured for 24 hrs by HPLC analysis
Summary of the method: as §2

[22] = Binding affinity to C-F-A/G-C-T duplex DNA (unknown origin) assessed as change in melting temperature at 10 uM by UV-Vis spectrophotometric analysis (reference value: 32.0 +/- 0.4 degC)
[23] = Induction of DNA cleavage in 5'-FAM-DNA1(U)/DNA2(A) duplex DNA (unknown origin) assessed as formation of delta elimination production DNA7 at 10 uM measured for 5 hrs by fluorescence based PAGE analysis
Summary of the method: as §1

[24] = Induction of DNA cleavage in 5'-FAM-DNA1(U)/DNA2(C) duplex DNA (unknown origin) assessed as formation of delta elimination production DNA7 at 10 uM measured for 5 hrs by fluorescence based PAGE analysis
Summary of the method: as §1

[25] = Binding affinity to C-G-A/G-C-T duplex DNA (unknown origin) assessed as change in melting temperature at 10 uM by UV-Vis spectrophotometric analysis (reference value: 55.2 +/- 0.1 degC)
[26] = Binding affinity to A-F-C/T-G-G duplex DNA (unknown origin) assessed as change in melting temperature at 10 uM by UV-Vis spectrophotometric analysis (reference value: 34.4 +/- 0.2 degC)
[27] = Photo-activated binding affinity to A-F-C/T-A-G duplex DNA (unknown origin) at 100 uM measured for 24 hrs by HPLC analysis
Summary of the method: as §2

[28] = Induction of DNA cleavage in 5'-FAM-DNA1(U)/DNA2(C) duplex DNA (unknown origin) assessed as formation of beta elimination production DNA4 at 10 uM measured for 30 min by fluorescence based PAGE analysis
Summary of the method: as §1

[29] = Induction of DNA cleavage in 5'-FAM-DNA1(U)/DNA2(A) duplex DNA (unknown origin) assessed as formation of beta elimination production DNA4 at 10 uM measured for 5 hrs by fluorescence based PAGE analysis
Summary of the method: as §1

[30] = Binding affinity to A-G-A/T-C-T duplex DNA (unknown origin) assessed as change in melting temperature at 10 uM by UV-Vis spectrophotometric analysis (reference value: 50.3 +/- 0.1 degC)
[31] = Induction of DNA cleavage in 5'-FAM-DNA1(U)/DNA2(C) duplex DNA (unknown origin) assessed as formation of DNA8 at 10 uM by fluorescence based PAGE analysis
Summary of the method: as §1

Activity [1]	Activity [4]	ΔTm [5] [°C]	ΔTm [6] [°C]	ΔTm [7] [°C]	ΔTm [8] [°C]	Activity [9]	ΔTm [11] [°C]	Activity [12]	ΔTm [14] [°C]	ΔTm [15] [°C]	ΔTm [18] [°C]	Activity [19]	Activity [20]	Activity [21]	ΔTm [22] [°C]	Activity [23]	Activity [24]	ΔTm [25] [°C]	ΔTm [26] [°C]	SMILES	also measured
inactive																				NCCCNCCCNCCCn1cnc2c(=O)[nH]c(N)nc21	
Active	Active	0.7	2.3	0.5	0.5	Active	0.2	Active	1.2	1.8	5.4	Active	Active	Active	3.5	Active	Active	0.4	1.6	NCCCNCCCNCCCn1cnc2c(=S)[nH]c(N)nc21	Activity [2]: Active; Activity [3]: inactive; Activity [10]: Active; Activity [13]: inactive; Activity [16]: inactive; Activity [17]: inactive; Activity [27]: inactive; Activity [28]: Active; Activity [29]: Active; ΔTm [30]: 0.7 °C
	Active	0.6	2.8	1	0.6	Active	0.7	Active	3.1	3.3	4.2	Active	Active	Active	4.1	Active	Active	0.9	3.8	NCCCNCCCNCCCCCn1cnc2c(=S)[nH]c(N)nc21	Activity [31]: Active; Activity [29]: Active; ΔTm [30]: 0.6 °C
